Sampled rows, rich in hits. Any-hit rate of the full collection: about 2.5%.
SIRT5 inh – SIRT5 desuccinylase inhibitors, primary screen, biochemical, fluorescence imaging, single point, set 5; NAD-dependent protein deacylase sirtuin-5, mitochondrial (Homo sapiens), Q9NXA8; Purified SirT5, succinyl-peptide AMC, trypsin-coupled fluorescence; inhibition, % at 15 µM; actives 1.1% (n = 330,000); AID 652115, 2013; in the data active = inhibition above about 15%; inconclusive = no clear call, values can overlap the other calls
Target sequence (Q9NXA8 whole entry, looked up): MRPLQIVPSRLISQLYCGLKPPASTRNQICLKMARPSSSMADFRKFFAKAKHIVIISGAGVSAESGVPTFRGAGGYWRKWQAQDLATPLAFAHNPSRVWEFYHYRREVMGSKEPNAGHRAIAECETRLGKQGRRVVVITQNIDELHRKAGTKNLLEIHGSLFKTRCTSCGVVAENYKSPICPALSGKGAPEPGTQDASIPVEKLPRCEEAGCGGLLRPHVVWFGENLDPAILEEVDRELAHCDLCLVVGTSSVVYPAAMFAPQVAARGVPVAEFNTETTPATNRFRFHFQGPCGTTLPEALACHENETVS
FGF22 binding – binders of human FGF22 protein, primary screen, FGF22 synaptogenesis inhibitor project, biophysical, thermal shift, single point; Fibroblast growth factor 22 (Homo sapiens), Q9HCT0; recombinant FGF22 thermal shift, SYPRO orange fluorescence; percent of sucrose octasulfate shift, DMSO zero; activity (Tm shift, normalised), % at 9.99 µM; actives 1.5% (n = 340,000);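 active = mean Tm shift, scaled 0 neutral to 100 positive control, at about 1.3% or above, every replicate too, limit read from the data; inconclusive = no clear call, values can overlap the other calls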
Target sequence (Q9HCT0 whole entry, looked up): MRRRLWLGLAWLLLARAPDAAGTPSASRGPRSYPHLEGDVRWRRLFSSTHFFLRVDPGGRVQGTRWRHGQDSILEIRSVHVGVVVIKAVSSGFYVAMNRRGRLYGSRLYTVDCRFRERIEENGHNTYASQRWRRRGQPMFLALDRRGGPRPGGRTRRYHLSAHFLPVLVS
E-selectin induc – E-selectin induction in HUVECs, primary screen, imaging, HUVEC, immunofluorescence imaging, single point; AID 686992, 2013; actives 0.37% (n = 260,000); activation, % at 7.58 µM; normalized: neutral wells 0, TNF-alpha wells 100; P16581;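 active = mean E-selectin-positive cell signal at least 10% of the positive control, reached in at least 60% of replicates, without over 20% cell loss; inconclusive = no rule given, readout overlaps actives, possibly toxicity-flagged; inactive = the rest, including those meeting only one limit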
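Test system: HUVEC; input: 3,000 HUVEC/well; measured by: immunofluorescence imaging; read-out: % PE-positive cells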
miR122 inh – miR-122 Renilla sensor signal increase in Huh7, primary screen, miR-122 inhibitor project, cell-based, single point, plate reader | AID 602342, 2012 | activation (reporter increase), % at 12.5 µM | actives 0.3% (n = 340,000) | Huh7 miR-122 Renilla luciferase sensor, 48 h; neutral wells = 0, positive control = 100;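 active = mean replicate activation score at least 90 and every replicate individually at or above 90; inconclusive = only one of the two criteria met; inactive = neither criterion met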;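 note: higher luciferase means less miR-122 activity so hits act as miR-122 inhibitors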
S100A4 MyoIIA – inhibitors of S100A4-myosin IIA peptide binding, primary screen, biochemical, fluorescence polarization, TAMRA-MyoIIA peptide. Protein S100-A4 (Homo sapiens), P26447. AID 652163, 2013. inhibition, % at 10.7 µM. actives 0.14% (n = 360,000);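 active = mean inhibition of at least 70% across replicates, with every replicate also reaching that level; inconclusive = mean inhibition reaches 70% but some replicates fall short; inactive = mean inhibition below 70%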
Target sequence (P26447 whole entry, looked up): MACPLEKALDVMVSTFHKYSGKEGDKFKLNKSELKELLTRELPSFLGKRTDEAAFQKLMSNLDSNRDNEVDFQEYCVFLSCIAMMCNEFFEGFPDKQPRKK
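incubation = readout 5 min after mixing, signal stable up to 60 min | system = S100A4 monomer protein | buffer or medium = HEPES pH 7.2 with CaCl2, KCl, NaCl, DTT, Triton | benchmarks = neutral control DMSO, positive control TFP | also added = fluorescent myosin IIA peptide, 5 nM | compound dosing = one concentration per compound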
Each line names hits and unclear results; the compound was inactive in the other large screens; ! = not confirmed by another sample; [ ] = remark or other dose.

O=C(Nc1cc(F)ccc1F)N[C@@H]1CC[C@@H](CCn2cc(C3CCCCC3)nn2)O[C@@H]1CO	none (no result: miR122 inh)
O=C(CCc1ccc(S(=O)(=O)NC2CCCCC2)cc1)N(Cc1ccccc1)Cc1ccccc1	miR122 inh 99 (no result: SIRT5 inh, FGF22 binding, E-selectin induc, S100A4 MyoIIA)
C[C@H]1CCCCO[C@@H](CN(C)Cc2ccc(C(F)(F)F)cc2)[C@@H](C)CN([C@@H](C)CO)C(=O)c2cc(NC(=O)CCC(F)(F)F)ccc2O1	SIRT5 inh 16
COCCNC(=O)CCCn1c(=O)c2cc(OC)c(OC)cc2n(CC(=O)Nc2ccccc2OC)c1=O	none
CCNC(=O)N1CCN(c2ccc(N3CCN(Cc4ccccc4)[C@H](C)C3)c(C)c2)[C@@H](C)C1	FGF22 binding 40 (no result: miR122 inh)
COC(=O)C[C@@H]1C[C@@H]2c3cc(NC(=O)c4cccnc4)ccc3O[C@@H]2[C@@H](CO)O1	none
O=C(C[C@@H]1CC[C@@H]2[C@H](COC[C@H](O)CN2C(=O)Nc2cccc(Cl)c2)O1)N1CCCCC1	none
CC(=O)N1c2ccc(S(=O)(=O)N3CCC(C(=O)Nc4ccccn4)CC3)cc2CC1C (stereo not given)	none (no result: E-selectin induc)
COc1ccccc1NC(=O)N1CC(=O)N2[C@H](CO)[C@H](c3ccc(-c4ccc(F)cc4)cc3)[C@@H]2C1	S100A4 MyoIIA 109.9 (no result: FGF22 binding, miR122 inh)
O=C(O)COc1c(Cl)cc(/C=C2\NC(=O)NC2=O)cc1Br	none (no result: E-selectin induc, miR122 inh)
O=C(O)c1ccc(NC2=C/C(=N/S(=O)(=O)c3ccccc3)c3ccccc3C2=O)cc1	SIRT5 inh 41 (no result: E-selectin induc)
O=C(NC1CCCC1)C(c1ccc(F)cc1)N(C(=O)c1csnn1)c1ccccc1 (stereo not given)	E-selectin induc 35.5
Cc1ccc(S(=O)(=O)N(C)CC(=O)N2CCN(Cc3ccc4c(c3)OCO4)CC2)cc1	SIRT5 inh 30 (no result: E-selectin induc, miR122 inh)
O=c1[nH]c(=O)n(-c2ccc(F)cc2)c2c1C(C(F)(F)F)(C(F)(F)F)N=C(c1ccc(F)cc1)N2	FGF22 binding 1.9 (no result: E-selectin induc, miR122 inh)
CC(C)OC(=O)c1cccnc1N1CCN(c2cccc(Cl)c2)CC1	E-selectin induc 34.3 (no result: miR122 inh)
CC(=O)Nc1ccc2c(c1)C(=O)N(C)[C@@H]1CC[C@H](CC(=O)NC3CCCCC3)O[C@@H]1CO2	none (no result: SIRT5 inh, S100A4 MyoIIA)
COCCCNC(=O)CCc1nnc2ccc(N3CCC(C)CC3)nn12	none (no result: miR122 inh)
CCCNC(=O)N1CC2(CCN(Cc3ccncc3)CC2)c2c(n(C)c3cc(OC)ccc23)[C@H]1CO	none (no result: SIRT5 inh, miR122 inh, S100A4 MyoIIA)
CCCN(C)C[C@@H]1Oc2cc(C#Cc3ccncc3)ccc2S(=O)(=O)N([C@H](C)CO)C[C@@H]1C	none (no result: miR122 inh)
CN(C)S(=O)(=O)n1cnc([C@H]2c3c(ncn3Cc3ccccc3)C[C@H]3COC(=O)[C@@H]32)c1	none (no result: SIRT5 inh, E-selectin induc)
CN1c2ccc(C#Cc3cccnc3)cc2[C@@H]2[C@@H](CCN2C(=O)C2CCC2)[C@H]1CO	E-selectin induc 64 (no result: FGF22 binding, miR122 inh)
COc1cccc(NC(=O)CN(C)CC(=O)NCc2ccc(F)cc2)c1	none (no result: FGF22 binding)
C[C@@H]1CN([C@@H](C)CO)C(=O)c2cccc(NC(=O)NC3CCCCC3)c2O[C@H]1CN(C)S(C)(=O)=O	none (no result: E-selectin induc)
COC(=O)C1=C(C)NC(=O)NC1c1cn(-c2ccccc2)nc1-c1cccs1 (stereo not given)	none (no result: SIRT5 inh, FGF22 binding, E-selectin induc, S100A4 MyoIIA)
Cc1ccc(-c2ccc3c(c2)O[C@@H](CN(C)Cc2ccccc2)[C@@H](C)CN([C@@H](C)CO)S3(=O)=O)cc1	SIRT5 inh 32
CC(C)(C)c1ccc(OC(=O)N2CCOCC2)cc1	SIRT5 inh 15.7 (no result: E-selectin induc)
O=C(c1ccccc1)c1cnc[nH]1	none
C[C@@H]1CN([C@H](C)CO)C(=O)Cc2cc(NC(=O)Nc3ccc(F)cc3)ccc2O[C@@H]1CN(C)S(=O)(=O)c1cn(C)cn1	E-selectin induc 85 (no result: SIRT5 inh, FGF22 binding, S100A4 MyoIIA)
COc1ccc(-c2csc(Nc3ccc(S(=O)(=O)Nc4cc(C)on4)cc3)n2)cc1C	FGF22 binding 44 (no result: E-selectin induc, miR122 inh)
Cc1ccc(S(=O)(=O)N/N=C/c2ccc(OCC(=O)Nc3ccccc3Cl)cc2)cc1	miR122 inh 219.5
C[C@@H]1CN([C@H](C)CO)C(=O)Cc2cc(NC(=O)Nc3ccccc3)ccc2O[C@H]1CN(C)Cc1ccncc1	none
C[C@@H]1CCCCO[C@H](CN(C)Cc2ccc(C(F)(F)F)cc2)[C@@H](C)CN([C@@H](C)CO)C(=O)c2cc(NS(C)(=O)=O)ccc2O1	none (no result: SIRT5 inh, S100A4 MyoIIA)
CN1CCN(C(=O)c2cnn(-c3ccccc3)c2NC(=O)c2ccccc2)CC1	FGF22 binding 43 (no result: E-selectin induc, miR122 inh)
O=C(CN(CC1CCCO1)C(=O)CNS(=O)(=O)c1ccccc1)NCc1ccc(F)cc1 (stereo not given)	E-selectin induc 26
OCCN(Cc1ccccc1)Cc1ncccc1O	FGF22 binding 43 (no result: SIRT5 inh, miR122 inh)
CCNC(=O)[C@H]1[C@H](CO)[C@H]2Cn3c(ccc(C4=CCCCC4)c3=O)[C@@H]1N2CCC(F)(F)F	none (no result: FGF22 binding, miR122 inh)
Cc1cc(C(=O)COC(=O)C23CC4CC(CC(O)(C4)C2)C3)c(C)n1-c1c(C)n(C)n(-c2ccccc2)c1=O	none
Cn1nnnc1SCC(=O)NNC(=O)c1ccc(Cl)cc1	FGF22 binding 44 (no result: E-selectin induc, miR122 inh)
O=C(N/N=C/c1ccccn1)c1cc(-c2ccc(Br)s2)[nH]n1	SIRT5 inh 18.3 (no result: miR122 inh)
CC(=O)OC1CCC2(C)C3CCC4(C)C(C(C)=O)CCC4C3CC3OC32C1 (stereo not given)	FGF22 binding 43.1 (no result: SIRT5 inh)
Cc1cc(C)n(CCC(=O)N2c3ccccc3CC2C)n1 (stereo not given)	SIRT5 inh 16.5 (no result: E-selectin induc, miR122 inh)
Cc1ccc2nc(-c3ccccc3)c(Cc3cccc(Cl)c3)n2c1	SIRT5 inh 22 (no result: E-selectin induc)
CCCSc1nc2ccccc2n1CC(=O)O	none
CN1C(=O)c2cc(NC(=O)c3cnccn3)ccc2OC[C@@H]2O[C@@H](CC(=O)NCC3CC3)CC[C@H]21	none (no result: miR122 inh)
C[C@@H]1CN([C@H](C)CO)C(=O)c2cc(NS(C)(=O)=O)ccc2O[C@H]1CN(C)Cc1ccc(C(=O)Nc2ccccc2N)cc1	none (no result: SIRT5 inh, E-selectin induc)
COCC(=O)N(C)C[C@H]1Oc2cc(-c3cccnc3)ccc2S(=O)(=O)N([C@@H](C)CO)C[C@H]1C	none
CCOc1nc(C)ccc1-c1noc(-c2ccccn2)n1	none (no result: SIRT5 inh, FGF22 binding, E-selectin induc, S100A4 MyoIIA)
CCOC(=O)[C@@H]1[C@H]2COc3ccccc3[C@H]2N2C(=O)N(c3ccc(C)cc3)C(=O)[C@]12C	none (no result: SIRT5 inh, E-selectin induc)
O=C(NCC[C@@H]1CC[C@H](NC(=O)C2CCC2)[C@@H](CO)O1)c1cc(Cl)cc(Cl)c1	none (no result: miR122 inh)
COC(c1ccccc1)c1nnc(CCC(=O)N(C)C(C2CC2)C2CC2)o1 (stereo not given)	SIRT5 inh 15.2, FGF22 binding 43.9 (no result: E-selectin induc)

Assay outcomes from PubChem.
